pIC50: −log10 of the molar value. Bounds are passed on as bounds.

Assay [1] deals with DNA polymerase beta (Homo sapiens, UniProt P06746). Nature of the assay: Inhibition of human DNA polymerase beta.
Assay [2] in a line: Inhibition of human N terminal deleted DNA polymerase lambda Del-1 mutant. The method, boiled down:
(§1)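 Dose-response was run on 0.05 U of full-length (residues 1–575), del-1 (133–575) or del-2 (245–575) human pol λ. Compound in DMSO was preincubated 10 min at 0 °C, then the reaction ran 60 min at 37 °C with poly(dA)/oligo(dT)12-18 and dTTP. Activity relative to the no-compound control; means ± SEM of three independent experiments.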

A short description of assay [3]: Inhibition of human N terminal deleted DNA polymerase lambda Del-2 mutant. The method, boiled down: as §1
Assay [4] deals with T1, DNA polymerase lambda (Homo sapiens, UniProt Q9UGP5).
T1 sequence (Q9UGP5 whole entry): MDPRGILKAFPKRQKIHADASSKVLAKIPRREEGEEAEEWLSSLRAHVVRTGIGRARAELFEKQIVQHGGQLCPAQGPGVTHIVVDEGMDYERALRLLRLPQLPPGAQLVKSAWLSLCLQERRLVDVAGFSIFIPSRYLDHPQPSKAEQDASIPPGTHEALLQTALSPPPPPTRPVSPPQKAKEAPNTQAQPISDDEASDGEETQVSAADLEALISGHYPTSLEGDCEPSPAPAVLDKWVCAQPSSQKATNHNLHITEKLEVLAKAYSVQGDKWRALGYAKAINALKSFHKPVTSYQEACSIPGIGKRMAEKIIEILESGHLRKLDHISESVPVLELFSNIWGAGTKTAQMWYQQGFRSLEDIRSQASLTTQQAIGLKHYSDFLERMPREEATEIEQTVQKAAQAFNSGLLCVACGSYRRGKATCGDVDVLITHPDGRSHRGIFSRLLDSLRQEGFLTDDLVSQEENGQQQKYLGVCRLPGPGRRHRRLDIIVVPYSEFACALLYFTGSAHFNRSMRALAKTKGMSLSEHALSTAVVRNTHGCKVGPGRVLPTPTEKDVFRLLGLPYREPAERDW
Nature of the assay: Inhibition of human DNA polymerase lambda. The method, boiled down: as §1

What is called pIC50 is the IC50 on a negative log10 scale, so that one unit is a factor of ten. Consider `C/C(=C\CC[C@H](C)C(=O)O)[C@H]1CC[C@H](C(=O)O)CC1` [HYMENOIC ACID], for which the pIC50 was below 3.70 in assay [1], below 3.70 in assay [2], below 3.70 in assay [3] and 4.04 in assay [4].

(Values after ChEMBL document CHEMBL1157184, “Hymenoic acid, a novel specific inhibitor of human DNA polymerase lambda from a fungus of Hymenochaetaceae sp” (Bioorg Med Chem, 2008).)
